Assay results from ChEMBL document CHEMBL5316296, “Indole Derivatives as New Structural Class of Potent and Antiproliferative Inhibitors of Monocarboxylate Transporter 1 (MCT1; SLC16A1)” (J Med Chem, 2023).
Active and inactive are the calls of the source. No cut-off for these calls is given here.

Key:
[1] = target: T1, Monocarboxylate transporter 4 (Homo sapiens) (UniProt O15427); experiment: Inhibition of MCT4 in human MDA-MB-231 cells assessed as inhibition of acidic lactate extrusion by measuring reduction in pH at 10 uM incubated for 12 hrs by BCECF-AM dye based fluorescence spectrophotometric analysis; assay type: cell-based
T1 sequence (whole entry): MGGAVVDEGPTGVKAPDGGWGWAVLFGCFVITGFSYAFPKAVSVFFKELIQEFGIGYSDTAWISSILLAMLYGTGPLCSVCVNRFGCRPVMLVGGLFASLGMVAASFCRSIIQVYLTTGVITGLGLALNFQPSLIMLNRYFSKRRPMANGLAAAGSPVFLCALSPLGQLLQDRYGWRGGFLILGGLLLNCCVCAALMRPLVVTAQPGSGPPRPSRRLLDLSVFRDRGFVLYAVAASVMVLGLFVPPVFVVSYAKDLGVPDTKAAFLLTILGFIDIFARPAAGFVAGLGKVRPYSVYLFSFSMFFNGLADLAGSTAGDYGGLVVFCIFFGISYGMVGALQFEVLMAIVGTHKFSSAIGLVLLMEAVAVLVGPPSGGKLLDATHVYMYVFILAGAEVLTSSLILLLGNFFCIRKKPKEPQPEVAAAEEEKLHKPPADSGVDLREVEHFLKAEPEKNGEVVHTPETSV
Summary of the method: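 MDA-MB-231 cells (50,000/well) plated overnight, then treated with 10 μM compound for 12 h at 37 °C. Loaded with BCECF-AM (5 μM, 1 h), washed twice. Intracellular pH from emission ratio against per-plate calibration (pH 4.5–7.5 buffers with 10 μM nigericin and 10 μM valinomycin, 30 min, room temperature).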

[2] = system: A2780 ADR; experiment: Induction of doxorubicin sensitization in human A2780 ADR cells expressing ABCB1 assessed as left shift of the concentration-effect curve at 5 uM incubated for 72 hrs by MTT assay; assay type: functional, cell-based
Summary of the method: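 ABCB1-expressing A2780/ADR cells given test compound at 1.0, 2.0, 3.5 or 5.0 μM with a doxorubicin series; MTT viability readout. Shift of doxorubicin concentration-effect curve compared against parental A2780. DMSO and medium define 0 and 100%; at least three independent experiments.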

[3] = system: NIH3T3; experiment: Cytotoxicity against mouse NIH3T3 cells assessed as cell viability incubated for 72 hrs by MTT assay; assay type: toxicity, cell-based; details: nih3t3, 72 h
Summary of the method: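 NIH/3T3 murine embryonic fibroblasts (5000/well) screened at 10 and 50 μM compound for 72 h at 37 °C, 5% CO2. MTT readout (1 h), DMSO-dissolved formazan read at 570 nm, 690 nm background. DMSO and culture medium define 0 and 100% viability; at least three independent experiments.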

[4] = system: A549; experiment: Antiproliferative activity against human A549 cells expressing MCT1 assessed as effect on cell viability incubated for 72 hrs in the presence of glucose by MTT assay; assay type: functional, cell-based
Summary of the method: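 A-549 cells (5000/well) with compound over 72 h; glucose added every 12 h to give 25% or 50% of the original 4.5 g/L. Viability by MTT, absorbance 570 nm (690 nm background). DMSO and culture medium define 0 and 100%; at least three independent experiments.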

[5] = Induction of doxorubicin sensitization in human A2780 ADR cells expressing ABCB1 assessed as doxorubicin at 2 uM incubated for 72 hrs by MTT assay; assay type: functional
Summary of the method: (§1)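 ABCB1-expressing A2780/ADR cells (grown in RPMI-1640 with 10% FBS) were exposed to a doxorubicin dilution series, with or without a fixed test-compound level of 1.0, 2.0, 3.5 or 5.0 μM. Viability was read by MTT, with DMSO as 0% and medium as 100%. GI50 values come from at least three independent experiments and are compared with doxorubicin alone on sensitive A2780 cells.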

[6] = Induction of doxorubicin sensitization in human A2780 ADR cells expressing ABCB1 assessed as doxorubicin at 3.5 uM incubated for 72 hrs by MTT assay; assay type: functional; summary of the method: as §1
[7] = Induction of doxorubicin sensitization in human A549 cells expressing MCT1 assessed as doxorubicin GI50 at 50 nM incubated for 72 hrs by MTT assay; assay type: functional
Summary of the method: (§2)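 A-549 cells (~5000/well) given test compound at fixed 50, 100 or 500 nM plus doxorubicin dilution series 50 nM–50 μM. Incubated 72 h at 37 °C, 5% CO2, then MTT readout.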

[8] = Induction of doxorubicin sensitization in human A2780 ADR cells expressing ABCB1 assessed as doxorubicin at 1 uM incubated for 72 hrs by MTT assay; assay type: functional; summary of the method: as §1
[9] = Induction of doxorubicin sensitization in human A549 cells expressing MCT1 assessed as doxorubicin GI50 at 100 nM incubated for 72 hrs by MTT assay; assay type: functional; summary of the method: as §2
[10] = Induction of doxorubicin sensitization in human A2780 ADR cells expressing ABCB1 assessed as doxorubicin at 5 uM incubated for 72 hrs by MTT assay; assay type: functional; summary of the method: as §1
[11] = Antiproliferative activity against human A2780 ADR cells expressing ABCB1 assessed as growth inhibition incubated for 72 hrs by MTT assay; assay type: functional
[12] = Growth inhibition of human A549 cells expressing MCT1 at 50 uM incubated for 72 hrs by MTT assay relative to control; assay type: toxicity, cell-based; details: read-out: GI

SMILES	inhibition [1]	Activity [3]	also measured
COC(=O)/C(C#N)=C/c1cn(CC(=O)Nc2ccc(OC)cc2)c2ccccc12	inactive	Non-Toxic	Activity [2]: Active; Activity [4]: inactive; GI50 [5]: 0.214 µM; GI50 [6]: 0.11 µM; GI50 [7]: 0.04 µM; GI50 [8]: 0.332 µM; GI50 [9]: 0.0277 µM; GI50 [10]: 0.0322 µM
COc1cccc2c1C(=O)c1c(O)c3c(c(O)c1C2=O)C[C@@](O)(C(=O)CO)C[C@@H]3O[C@H]1C[C@H](N)[C@H](O)[C@H](C)O1 [DOXORUBICIN]	–	–	GI50 [11]: 0.802 µM
COC(=O)/C(C#N)=C/c1cn(CC(=O)Nc2c(Cl)cccc2Cl)c2ccccc12	inactive	Non-Toxic	–
COC(=O)/C(C#N)=C/c1cn(CC(=O)Nc2ccc(Br)cc2)c2ccccc12	inactive	Non-Toxic	–
N#C/C(=C\c1ccc(O)cc1)C(=O)O [alpha-CYANO-4-HYDROXYCINNAMIC ACID]	–	Non-Toxic	–
COC(=O)/C(C#N)=C/c1cn(CC(=O)Nc2ccc(C)cn2)c2ccccc12	inactive	Non-Toxic	Activity [2]: Active; Activity [4]: inactive; GI50 [5]: 0.165 µM; GI50 [6]: 0.0324 µM; GI50 [7]: 0.0386 µM; GI50 [8]: 0.516 µM; GI50 [9]: 0.0254 µM; GI50 [10]: 0.0129 µM
O=C(O)C(=O)CBr [BROMOPYRUVATE]	–	–	inhibition at 72 h, 50 µM [12]: ≥ 90%
COC(=O)/C(C#N)=C/c1cn(CC(=O)Nc2ccc(Cl)cc2)c2ccccc12	inactive	Non-Toxic	–
COC(=O)/C(C#N)=C/c1cn(CC(=O)Nc2cccnc2)c2ccccc12	inactive	Non-Toxic	–
COC(=O)/C(C#N)=C/c1cn(CC(=O)Nc2ccc3ccccc3c2)c2ccccc12	inactive	Non-Toxic	–
COC(=O)/C(C#N)=C/c1cn(CC(=O)Nc2ccc(Br)cn2)c2ccccc12	inactive	Non-Toxic	–

More lines, main results first:

inhibition [1]	SMILES	Activity [3]	also measured
inactive	COC(=O)/C(C#N)=C/c1cn(CC(=O)Nc2ccccc2)c2ccccc12	Non-Toxic	–
inactive	COC(=O)/C(C#N)=C/c1cn(CC(=O)Nc2ccccc2C)c2ccccc12	Non-Toxic	–
inactive	COC(=O)/C(C#N)=C/c1cn(CC(=O)Nc2ccccn2)c2ccccc12	Non-Toxic	–
inactive	COC(=O)/C(C#N)=C/c1cn(CC(=O)Nc2ccccc2OC)c2ccccc12	Non-Toxic	–
inactive	COC(=O)/C(C#N)=C/c1cn(CC(=O)Nc2ccc(C)cc2)c2ccccc12	Non-Toxic	–
inactive	COC(=O)/C(C#N)=C/c1cn(CC(=O)Nc2cccc3ccccc23)c2ccccc12	Non-Toxic	–
inactive	COC(=O)/C(C#N)=C/c1cn(CC(=O)Nc2cccc(OC)c2)c2ccccc12	Non-Toxic	–
inactive	COC(=O)/C(C#N)=C/c1cn(CC(=O)Nc2ccc(F)cc2)c2ccccc12	Non-Toxic	–
